Entries after “also recorded” stand apart in the source; their conditions may differ. Like-named read-outs stand apart in the source and are kept apart here. Where only a bound is given, the exact number is not on record here.

One series relates to KB cells. The experiment in a line: cells. It is filed as cell-based. The following applies: Homo sapiens, read-out: IC50 ± SD.
A further series relates to KB/VCR cells. Nature of the series: cells. It is filed as cell-based. The following applies: Homo sapiens, read-out: IC50 ± SD.
In another series the test system is heart tissues. The experiment in a line: TUNEL assay of heart tissues. It is filed as in vivo. The conditions noted are these: male and female Balb/c mice. The gist of the method: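 Heart tissue came from the 3-week mouse study: vehicle; test compound 100 mg/kg gavage twice weekly; ADM 20 mg/kg i.p. on day 6; combination. Paraffin sections (4 µm) were stained with an in situ TUNEL kit, and positive cells were counted in three random fields per slide by light microscopy. Percent apoptotic cells was compared by one-way ANOVA with Dunnett's test.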

Another series concerns the target CYP3A4 (Homo sapiens, UniProt P08684). Nature of the series: CYP inhibition in pooled human liver microsomes, CYP3A4. It is filed as biochemical. On the technique in general: Liver microsomes are a subcellular fraction often used to study metabolism.
A further series concerns the target CYP2D6 (Homo sapiens, UniProt P10635). The experiment in a line: CYP inhibition in pooled human liver microsomes, CYP2D6. It is filed as biochemical. The following applies: CYP2D6, Dextromethorphandextrorphan.
Series [1] can be described thus: Pharmacokinetic study, oral and i.v. administration. Type of series: in vivo, SD rats. In a few lines: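 Adult male SD rats got a single 10 mg/kg dose by tail-vein injection or oral gavage. Blood was drawn from three rats predose and at 0.083–24 h; plasma was frozen at −80°C. Plasma was deproteinized with methanol containing 250 nM internal standard for LC/MS/MS. PK parameters came from a noncompartmental i.v.-bolus model.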

A further series deals with Balb/c mice. Nature of the series: Maximum tolerant dosage, single high-dose PPD12. Type of series: in vivo. The conditions noted are these: 1 g/kg PPD12. In a few lines: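 Single oral gavage of test compound at 1 g/kg to Balb/c mice to assess tolerability of a single high dose.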
The target in another series is T1, CYP2C8 (Homo sapiens, UniProt P10632).
T1 sequence (P10632 1-490): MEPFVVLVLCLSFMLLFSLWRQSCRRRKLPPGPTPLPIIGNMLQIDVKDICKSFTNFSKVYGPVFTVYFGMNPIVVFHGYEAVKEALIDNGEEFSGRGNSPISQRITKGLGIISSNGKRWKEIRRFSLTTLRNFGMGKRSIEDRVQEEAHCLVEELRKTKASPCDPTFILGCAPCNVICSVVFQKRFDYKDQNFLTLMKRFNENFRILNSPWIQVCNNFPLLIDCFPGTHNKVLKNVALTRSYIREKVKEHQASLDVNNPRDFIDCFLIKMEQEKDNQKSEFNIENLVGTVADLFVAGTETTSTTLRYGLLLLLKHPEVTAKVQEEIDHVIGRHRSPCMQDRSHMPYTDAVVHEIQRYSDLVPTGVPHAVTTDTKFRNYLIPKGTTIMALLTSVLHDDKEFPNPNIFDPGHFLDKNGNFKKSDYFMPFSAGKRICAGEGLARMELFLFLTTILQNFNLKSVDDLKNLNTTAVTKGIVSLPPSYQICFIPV
The experiment in a line: CYP inhibition in pooled human liver microsomes, CYP2C8. Type of series: biochemical. The conditions noted are these: CYP2C8, Amodiaquine N-deethylation.

The target of the next series is T2, CYP2B6 (Homo sapiens, UniProt P20813).
T2 sequence (P20813 1-491): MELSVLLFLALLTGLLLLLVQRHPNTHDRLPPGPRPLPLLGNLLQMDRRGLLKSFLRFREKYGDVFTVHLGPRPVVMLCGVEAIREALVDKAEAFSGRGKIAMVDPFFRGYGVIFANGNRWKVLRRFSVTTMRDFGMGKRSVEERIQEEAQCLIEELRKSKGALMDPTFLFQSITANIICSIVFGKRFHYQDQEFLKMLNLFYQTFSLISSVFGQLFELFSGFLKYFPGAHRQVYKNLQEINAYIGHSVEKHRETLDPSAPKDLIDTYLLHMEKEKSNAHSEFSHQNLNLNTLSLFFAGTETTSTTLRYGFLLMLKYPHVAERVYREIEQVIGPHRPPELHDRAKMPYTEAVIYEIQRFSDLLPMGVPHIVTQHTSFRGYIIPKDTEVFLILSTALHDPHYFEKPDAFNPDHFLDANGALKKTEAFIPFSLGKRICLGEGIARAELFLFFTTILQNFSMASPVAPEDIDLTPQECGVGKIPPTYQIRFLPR
Nature of the series: CYP inhibition in pooled human liver microsomes, CYP2B6. Type of series: biochemical. The conditions noted are these: CYP2B6, Bupropion hydroxylation.

In a further series the target is CYP2C19 (Homo sapiens, UniProt P33261). The conditions noted are these: CYP2C19, S-mephenytoin4′-hydroxylation, human liver microsomes.
CYP2C19, sequence (P33261 whole entry): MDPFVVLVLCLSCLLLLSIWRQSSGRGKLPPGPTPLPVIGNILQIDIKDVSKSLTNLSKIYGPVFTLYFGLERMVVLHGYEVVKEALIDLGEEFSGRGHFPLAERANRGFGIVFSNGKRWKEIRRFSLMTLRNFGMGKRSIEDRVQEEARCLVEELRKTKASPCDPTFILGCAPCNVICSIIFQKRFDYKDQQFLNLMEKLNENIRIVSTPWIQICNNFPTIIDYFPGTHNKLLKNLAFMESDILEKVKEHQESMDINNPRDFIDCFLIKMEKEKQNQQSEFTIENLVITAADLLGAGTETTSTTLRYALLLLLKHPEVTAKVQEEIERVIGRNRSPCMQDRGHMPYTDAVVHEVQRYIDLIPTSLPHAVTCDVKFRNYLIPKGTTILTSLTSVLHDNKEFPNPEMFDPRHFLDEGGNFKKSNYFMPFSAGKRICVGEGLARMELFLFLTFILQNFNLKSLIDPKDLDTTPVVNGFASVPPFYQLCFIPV
The next series concerns the target CYP2C9 (Homo sapiens, UniProt P11712). The experiment in a line: CYP inhibition in pooled human liver microsomes, CYP2C9. It is filed as biochemical.
Another series addresses T3, CYP1A2 (Homo sapiens, UniProt P05177).
T3 sequence (P05177 1-516): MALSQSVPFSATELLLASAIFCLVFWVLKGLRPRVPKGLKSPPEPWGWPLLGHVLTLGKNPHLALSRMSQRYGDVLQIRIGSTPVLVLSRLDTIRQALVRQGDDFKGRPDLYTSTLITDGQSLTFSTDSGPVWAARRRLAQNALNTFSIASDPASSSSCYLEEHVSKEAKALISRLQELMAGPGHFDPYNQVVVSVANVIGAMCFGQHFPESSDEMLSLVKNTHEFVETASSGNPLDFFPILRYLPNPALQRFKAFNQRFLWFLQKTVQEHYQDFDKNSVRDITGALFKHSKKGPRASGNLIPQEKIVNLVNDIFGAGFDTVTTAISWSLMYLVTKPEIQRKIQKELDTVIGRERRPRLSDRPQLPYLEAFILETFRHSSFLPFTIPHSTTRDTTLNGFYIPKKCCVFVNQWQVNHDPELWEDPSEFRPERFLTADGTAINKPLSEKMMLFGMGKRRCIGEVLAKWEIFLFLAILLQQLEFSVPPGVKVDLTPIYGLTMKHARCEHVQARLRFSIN
The experiment in a line: CYP inhibition in pooled human liver microsomes, CYP1A2. Type of series: biochemical.

CYP2C9, sequence (P11712 whole entry): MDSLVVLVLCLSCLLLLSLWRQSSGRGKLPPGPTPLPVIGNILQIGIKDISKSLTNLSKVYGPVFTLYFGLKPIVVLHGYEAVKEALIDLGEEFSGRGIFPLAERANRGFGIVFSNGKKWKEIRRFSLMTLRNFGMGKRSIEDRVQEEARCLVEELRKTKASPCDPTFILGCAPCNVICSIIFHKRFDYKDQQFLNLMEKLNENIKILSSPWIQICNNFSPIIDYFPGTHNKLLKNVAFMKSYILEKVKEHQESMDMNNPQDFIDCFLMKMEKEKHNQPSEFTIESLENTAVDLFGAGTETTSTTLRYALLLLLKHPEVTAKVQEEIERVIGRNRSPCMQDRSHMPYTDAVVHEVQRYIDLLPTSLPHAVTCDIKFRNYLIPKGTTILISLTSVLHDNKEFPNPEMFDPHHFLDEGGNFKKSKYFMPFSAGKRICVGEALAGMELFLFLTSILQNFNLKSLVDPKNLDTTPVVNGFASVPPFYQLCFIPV
CYP3A4, sequence (P08684 whole entry): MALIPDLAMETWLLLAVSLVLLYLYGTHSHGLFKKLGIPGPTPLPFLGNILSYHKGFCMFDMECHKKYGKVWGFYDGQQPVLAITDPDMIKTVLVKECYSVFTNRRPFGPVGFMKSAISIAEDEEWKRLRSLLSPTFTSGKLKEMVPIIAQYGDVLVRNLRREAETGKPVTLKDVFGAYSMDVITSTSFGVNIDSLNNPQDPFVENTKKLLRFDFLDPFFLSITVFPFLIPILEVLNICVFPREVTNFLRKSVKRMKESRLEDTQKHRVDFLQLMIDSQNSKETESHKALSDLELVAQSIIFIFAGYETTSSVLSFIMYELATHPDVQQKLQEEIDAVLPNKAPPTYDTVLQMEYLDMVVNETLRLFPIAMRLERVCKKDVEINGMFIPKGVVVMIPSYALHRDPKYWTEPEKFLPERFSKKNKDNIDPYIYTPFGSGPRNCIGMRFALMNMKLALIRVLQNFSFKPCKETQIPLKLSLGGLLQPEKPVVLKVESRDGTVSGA
CYP2D6, sequence (P10635 whole entry): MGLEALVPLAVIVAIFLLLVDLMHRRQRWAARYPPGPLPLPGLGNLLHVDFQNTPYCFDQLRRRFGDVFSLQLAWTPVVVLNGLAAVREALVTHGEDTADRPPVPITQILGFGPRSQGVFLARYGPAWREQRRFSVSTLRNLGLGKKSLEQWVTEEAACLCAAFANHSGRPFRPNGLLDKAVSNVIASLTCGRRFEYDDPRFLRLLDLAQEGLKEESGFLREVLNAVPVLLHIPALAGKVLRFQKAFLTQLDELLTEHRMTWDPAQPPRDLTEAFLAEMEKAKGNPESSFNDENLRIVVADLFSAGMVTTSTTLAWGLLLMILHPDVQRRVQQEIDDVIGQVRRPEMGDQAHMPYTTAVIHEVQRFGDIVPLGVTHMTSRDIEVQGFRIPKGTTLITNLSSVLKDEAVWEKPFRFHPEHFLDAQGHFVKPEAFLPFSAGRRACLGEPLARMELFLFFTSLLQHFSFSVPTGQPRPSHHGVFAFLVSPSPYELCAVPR

As a reminder, the IC50 is the concentration that gives 50% inhibition. `COc1cccc2c1C(=O)c1c(O)c3c(c(O)c1C2=O)C[C@@](O)(C(=O)CO)C[C@@H]3O[C@H]1C[C@H](N)[C@H](O)[C@H](C)O1` [ADM, Adriamycin]: the half-inhibitory concentration (IC50) was found to be 2380 nM in the series with KB cells (24 h); 390 nM in the series on KB cells (48 h); 71.3 nM in the series on KB cells (72 h); 35.1 nM with KB cells (96 h); 151000 nM with KB/VCR cells (24 h); 4780 nM in the series on KB/VCR cells (48 h). In addition, the values for the 50% inhibitory concentration (IC50) in the series with KB/VCR cells (72 h) and in the series on KB/VCR cells (96 h) were 1520 nM and 1190 nM, respectively. Also, in the series with heart tissues, the “apoptotic cells in heart tissues (TUNEL) compared to the control group” value is on record as “significant increase in apoptosis”.
As for `CC1(C)[C@@H](O)CC[C@]2(C)[C@H]3C[C@@H](O)[C@@H]4[C@@H]([C@@](C)(O)CCCNCc5ccccc5)CC[C@@]4(C)[C@]3(C)CC[C@@H]12` [PPD12], the IC50 against CYP3A4 (CYP3A4, Midazolam 1′-hydroxylation) was 1030 nM; against CYP3A4 (CYP3A4, Testosterone 6-β-hydroxylation), 8430 nM; on CYP2D6, 11800 nM; against CYP2C8, 9570 nM; on CYP2B6, 2210 nM; at CYP2C19, 15000 nM. Further, the IC50 on CYP2C9 (CYP2C9, Diclofenac4′-hydroxylation) was over 33000 nM; at CYP1A2 (CYP1A2, Phenacetin 0-deethylation), over 33000 nM. The oral absolute bioavailability in [1] (male SD rats, 10 mg/kg oral vs i.v.) amounted to 114.41±22.24%. The “bioavailability by oral administration” value in [1] (mouse model (so in the source)) is listed as about 100%. In addition, the “lethal effects / tolerability of a single high dosage” value in the series with Balb/c mice is reported as “did not observe any lethal effects; also recorded: well tolerated”. For the same molecule, the “inhibition of CYP2C9-mediated diclofenac4′-hydroxylation” value at CYP2C9 (at 33 µM) is “negligible inhibition”. At CYP1A2 (at 33 µM), the “inhibition of CYP1A2-mediated phenacetin 0-deethylation” value was “negligible inhibition”. The “apoptotic cells in heart tissues (TUNEL) compared to the control group” value in the series on heart tissues was “no obvious difference in apoptotic cells”.

Values taken from publication PMC6176371 (Oncology Letters, 2018).
